Htt clearance = mutant huntingtin protein clearance; HeLa Exon1htt(103Q)mCFP, aggregate imaging; zero = plate's median compound well; inhibition, % at 1.5 µM; 47,000 tested, 0.42% active; AID 853;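 active = inhibition of aggregate fluorescence above about 70%, also judged a hit by eye on the cell image, limit read from the data, passing the limit was not always enough; inconclusive = no rule stated for this call; inactive = not judged a hit on image review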;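 also: cells exposed to compound for three days before fixation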
SF-1 act = SF-1 (human) activation; 65,000 tested, 1.9% active; AID 522; Q13285; CHO-K1 Gal4-SF-1 LBD luciferase reporter; % increase over DMSO SF-1-specific signal; activation, % at 10 µM;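 active = activation above the mean activation of all tested compounds plus 3 SD, cut at about 50% in these data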
Target sequence (Q13285 whole entry, looked up, the tested form may be a part): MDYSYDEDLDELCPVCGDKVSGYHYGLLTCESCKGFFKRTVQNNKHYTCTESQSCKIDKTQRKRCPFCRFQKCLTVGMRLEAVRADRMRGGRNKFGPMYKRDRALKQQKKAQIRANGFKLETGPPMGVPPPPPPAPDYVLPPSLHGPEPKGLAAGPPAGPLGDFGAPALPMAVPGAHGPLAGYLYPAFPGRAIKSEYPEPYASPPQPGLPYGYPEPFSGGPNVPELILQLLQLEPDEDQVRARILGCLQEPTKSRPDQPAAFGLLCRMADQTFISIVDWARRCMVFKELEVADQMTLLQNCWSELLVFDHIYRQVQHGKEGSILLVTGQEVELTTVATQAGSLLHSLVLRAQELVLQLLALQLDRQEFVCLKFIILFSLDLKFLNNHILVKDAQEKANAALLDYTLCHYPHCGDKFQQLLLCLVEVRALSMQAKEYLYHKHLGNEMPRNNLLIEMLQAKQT
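material = CHO-K1 cells with Gal4–hSF-1 LBD chimera plus Gal4-driven luciferase | compound = 10 µM single point, 1% DMSO | incubation = 20 h compound exposure at 37 °C after 1 h cell settling | measured by = SteadyLite luciferase luminescence | evaluation = percent activation relative to DMSO median and mock-transfected background | control set = DMSO negative control and −SF1 background wells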
D1 allo mod = D1 dopamine receptor (human) allosteric modulation; P21728; HEK293 D1, CRE-luciferase, dopamine EC30 potentiation; actives deviate in either direction; B-score at 10 µM; 58,000 tested, 5.9% active; AID 641;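 active = luminescence count or its row- and column-corrected plate score outside the 99.7% band of the plate's sample wells, on either side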
M1 antagonist = blocks the rat M1 muscarinic receptor response to acetylcholine; AID 628; P08482; CHO-M1 cells, Fluo-4 calcium, ACh EC80 antagonist mode; active compounds read low; B-score at 10 µM; 64,000 tested, 3.4% active;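 active = calcium fluorescence response, raw or row-and-column corrected B-score, differing from the plate sample mean either way at a set confidence level, mostly lower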
RORa activator = activators of human nuclear receptor RORA. 65,000 tested, 1.5% active. CHO-K1 Gal4-RORA LBD luciferase reporter, luminescence; percent increase over mock-subtracted basal signal. activation, % at 10 µM. P35398;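 active = activation above the mean of all tested compounds plus 3 SD, cut at about 49% in these data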;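 also: 0% = DMSO-treated RORA cells and 100% = added signal equal to DMSO minus mock-transfected cells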
M1 ag = agonists of M1 muscarinic receptor; CHO-M1 cells, Fluo-4 calcium fluorescence, agonist mode; active compounds read high; B-score at 10 µM; 64,000 tested, 3% active; AID 626;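 active = fluorescence rise, raw or as B-score row- and column-corrected plate score, outside the 99.7% band of its plate's samples, either direction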
M1 agonist conf = rat M1 muscarinic agonism, confirmation; shares compounds with M1 ag; CHO-M1 cells, Fluo-4 calcium fluorescence, agonist mode; actives lie on both sides; fluorescence change (max-min) at 10 µM; 1,700 tested, 19% active; AID 1488;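 active = fluorescence change differs from the solvent-only DMSO control mean at a set confidence level in both duplicate runs; inconclusive = differs from solvent-only control mean in just one of two runs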;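 also: an EC20 dose of acetylcholine follows compound addition during the same imaging run; raw fluorescence intensity difference in instrument units with no normalization to controls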
M4 ag counter = activates rat M4 receptor in counter-screen for M1 agonists | shares compounds with M1 ag | CHO M4/Gqi5 cells, Fluo-4 calcium fluorescence, agonist mode; actives lie on both sides | fluorescence change (max-min) at 10 µM | 1,700 tested, 9% active | AID 1741;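 active = fluorescence change differing from the plate's solvent-only control wells at 99.7% confidence in both duplicates, whether higher or lower; inconclusive = differs from solvent controls in only one of two duplicates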
An asterisk follows results filed as active; i = inactive; ? = inconclusive; . = no result given; + = active, no number. Rows were chosen to be rich in hits. Some 11% of all compounds tested hit in one or more screens of this group.

SMILES	Htt clearance	SF-1 act	D1 allo mod	M1 antagonist	RORa activator	M1 ag	M1 agonist conf	M4 ag counter
Cc1c(Cl)cccc1NC(=O)c1cc(C2CC2)on1	.	14	0.25	-0.077	-1	-0.065	.	.
CC(C)(C)OC(=O)N[C@@H](Cc1ccccc1)c1nnc(S(=O)(=O)Cc2ccccc2)o1	.	-33	-0.5	-0.6	-26	21*	-15	-41
CCN(CC)Cc1c(O)ccc2c(-c3ccccc3)cc(=O)oc12	-7	-8	-1.9	-0.49	-13	0.92	.	.
Cc1ccc(S(=O)(=O)n2nc(-c3ccc(Cl)cc3)nc2NCc2ccco2)cc1	-4	-6	0.034	-0.38	0	26*	-9.4	-30
COc1ccc(-c2cc(C(=O)N3CCN(Cc4ccccc4)CC3)no2)cc1OC	.	-8	0.55	0.063	11	-0.91	.	.
Oc1[nH]c2ccccc2c1C1=NCCCC1	23	-10	0.0021	-0.19	-21	-0.0055	.	.
O=C(CSc1n[nH]c(=O)n1C1CC1)Nc1cc(Cl)ccc1Oc1ccccc1	84*	3	-2.5	-2.7*	2	6.9*	-14	-14
Cc1cc(NC(=O)C2CCCCC2)n(-c2nc3ccccc3[nH]2)n1	26	.	.	.	.	.	.	.
Cc1ccc(C)c(N2CCN(C(=O)CCCOc3cc(=O)n(C)c4ccccc34)CC2)c1	-21	1	-1.9	-0.93	3	5.9*	-18	-23
CC1CCN(S(=O)(=O)c2ccc(NC(=O)CSc3nnnn3C)cc2)CC1	-22	-8	0.013	-0.022	-2	-1.2	.	.
COc1cc(/C=N/n2cnnc2)ccc1OC(=O)c1cccnc1	13	3	-1.5	-0.73	-10	-0.53	.	.
COc1ccc(NC(=O)c2[nH]c(C)c(C(C)=O)c2C)cc1Cl	15	28	.	-3.1*	16	5.5*	-2.4	-16
O=C(CN1c2cccc3cccc(c23)S1(=O)=O)NCc1ccc2c(c1)OCO2	19	5	5.3*	-4*	11	21*	48	-18
O=C(C1CCCN(S(=O)(=O)c2cccc3cccnc23)C1)N1CCN(c2ccc(F)cc2)CC1 (stereo unspecified)	35	-12	-2.3*	0.15	2	2.7*	?	?
CC(C)C(c1nnnn1C1CCCCC1)N1CCN(c2ncccn2)CC1 (stereo unspecified)	.	-3	-0.61	0.064	-10	4.4*	-14	-33
CC(=O)Nc1ccc(SCC(=O)c2cc(C)n(Cc3cccs3)c2C)cc1	-10	-58	0.06	0.057	-67	0.29	.	.
CC1CCCCN1S(=O)(=O)c1ccc(C(=O)Nc2sccc2C(N)=O)cc1 (stereo unspecified)	-30	.	.	.	.	.	.	.
O=C(Cn1cnc2c(nnn2Cc2ccccc2F)c1=O)NCc1ccco1	.	8	-0.45	-0.073	11	-0.52	.	.
Cc1nn(CC(=O)N(C)C)c(=O)c2ccccc12	.	-9	0.8	0.41	-14	4.2*	-5.6	-25
Cn1nc(C(=O)Nc2c(-c3ccccc3)nc3sccn23)c2ccccc2c1=O	.	-10	0.42	1.1	-4	0.39	.	.
CCCC(=O)N1CCN(c2ccc(NC(=O)c3cc4ccccc4o3)cc2Cl)CC1	.	-48	-2.7	-1.6	-30	6.9*	-17	-34
CCCC1C2CN(C(C)=O)CC=C2C(C#N)=C(N)C1(C#N)C#N (stereo unspecified)	.	-3	-0.49	-0.12	2	-0.15	.	.
CC(=O)N1CCc2cc(S(=O)(=O)Nc3cccc(C(F)(F)F)c3)ccc21	.	-19	-1.3	-0.98	1	5.1*	-11	-34
CC(=O)Nc1ccc(-c2nn[nH]n2)cc1Cl	39	7	0.0058	-0.029	-12	-0.28	.	.
Cc1cc(C(=O)CSc2nnc(-c3ccc(OC(F)F)cc3)o2)c(C)n1Cc1cccs1	-37	4	0.12	0.0061	-20	-0.045	.	.
SMILES	Htt clearance	SF-1 act	D1 allo mod	M1 antagonist	RORa activator	M1 ag	M1 agonist conf	M4 ag counter
O=C1C2=C(Nc3ccccc3SC2c2ccco2)c2ccccc21 (stereo unspecified)	74*	28	-0.76	0.14	34	+	?	-65
Cc1c(OC(=O)CNC(=O)OC(C)(C)C)ccc2c3c(c(=O)oc12)CCC3	.	2	1.9	-0.35	7	2.4*	0.27	-23
CCOC(=O)N1CCN(c2nc3ccccc3nc2C(C#N)C(=O)NCCc2ccccc2)CC1 (stereo unspecified)	17	-2	-0.035	-0.62	-13	22*	?	81
Cc1ccc(Cn2c(SCC(C)C)nc3c2c(=O)n(C)c(=O)n3C)cc1	31	4	0.097	-0.14	6	-0.31	.	.
O=C(c1cc2ccccc2oc1=O)N(Cc1ccc2c(c1)OCO2)Cc1ccco1	13	2	.	-1.9	-11	5*	-13	?
c1ccc(Nc2nc(N3CCCCC3)nc(N3CCNCC3)n2)cc1	17	3	0.86	0.039	6	11*	-10	-23
CC(=O)c1sc(NC(=O)C=C(C)C)nc1C	.	14	0.12	-0.17	6	-2.2*	-25*	-58
CC(=O)c1cc(C#N)c(SCc2ccccc2C#N)nc1C	13	.	.	.	.	.	.	.
O=C1CC(=O)N(Cc2ccco2)C(=O)N1	.	5	-0.078	0.41	8	3*	?	-58
COc1cccc2cc(C(=O)N3C(C)CCCC3C)c(=O)oc12 (stereo unspecified)	-84	.	.	.	.	.	.	.
CC(=O)Nc1ccc(S(=O)(=O)Nc2nc3ccccc3nc2Sc2nncn2C)cc1	4	8	0.33	0.3	12	43*	55*	12
COc1ccc(C(=O)N2CCCC(c3nc(-c4cccs4)no3)C2)cc1 (stereo unspecified)	.	-5	0.18	-0.22	3	-1.2	.	.
COc1ccc2nc3c(cc2c1)c(NC(=O)C1CCCO1)nn3CC(C)C (stereo unspecified)	.	32	-0.0025	-0.82	10	4.3*	3.3	-23
COc1ccc(-c2csc(N(CCCN3CCOCC3)C(=O)c3ccco3)n2)cc1	.	-10	.	-1.1	-7	8.8*	-1.5	-39
COc1ccccc1N1CCN(c2ncnc3nc[nH]c23)CC1	.	0	1.5	0.01	-17	3*	?	-40
CC1(C)Cc2c(C#N)c(SCCOc3ccccc3)nc(N3CCOCC3)c2CO1	.	16	.	-0.33	-20	4.1*	-9.7	?
Cc1nc(N2CCN(Cc3nc4ccccc4[nH]3)CC2)c2oc3ccccc3c2n1	-13	1	.	-0.67	8	3.6	.	.
CC(=O)c1c(C)[nH]c(C(=O)NCCc2cccc(C)c2)c1C	.	71*	-2.7*	-0.1	17	-2.4*	?	?
O=C(Nc1ncc(Cc2ccccc2)s1)C1COc2ccccc2O1 (stereo unspecified)	-13	.	.	.	.	.	.	.
CCCSc1nnc(NC(=O)Nc2ccc(F)cc2)s1	.	-15	.	-0.88	-1	3.4*	-7.2	-14
